Test results reported in ChEMBL document CHEMBL4257459, “Synergistic antifungal effect of cyclized chalcone derivatives and fluconazole against Candida albicans” (2017).
Values after ≈ are worked out from the molar mass of the structure shown.

Assays:
[1] = tested on: Candida albicans; assay: Antifungal activity against fluconazole resistant Candida albicans A171 by CLSI protocol based broth microdilution method; type: functional
In short: (§1)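 Broth microdilution per CLSI M27-A3 against clinical C. albicans isolates. Strains sub-cultured at least twice on Tryptone Soya Agar, 37 °C, 48 h. Compounds dissolved in DMSO at 2000 μg mL–1 stock. Fluconazole positive control, plus culture, media and vehicle controls. Run in duplicate; MIC in μg mL–1.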

[2] = tested on: Candida albicans; assay: Antifungal activity against Candida albicans ATCC 90028 by CLSI protocol based broth microdilution method; type: functional
In short: (§2)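 Clinical isolates and control strain subcultured at least twice on TSA, 37 °C, 48 h. MICs by CLSI M27-A3 broth microdilution; compounds dissolved in DMSO to 2000 μg mL–1 stock. Fluconazole positive control, culture, media and DMSO vehicle controls in each run. Duplicate experiments; MIC in μg mL–1.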

[3] = tested on: Candida albicans; assay: Antifungal activity against fluconazole resistant Candida albicans 167-1 in presence of fluconazole by CLSI protocol based broth microdilution method; type: functional
In short: (§3)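 Checkerboard-style combination with fluconazole at a 1 : 1 ratio, over concentrations 2–4 fold below each agent's MIC alone, by CLSI broth microdilution. Fractional inhibitory concentration index calculated and interpreted as synergy (<0.5), additive (0.5–1), indifferent or antagonistic.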

[4] = tested on: Candida albicans; assay: Inhibition of ABC efflux pumps in fluconazole susceptible Candida albicans 0072gr assessed as reduction in energy-dependent rhodamine 6G efflux in presence of 0.1 M glucose after 25 mins […] relative to control
[5] = tested on: Candida albicans; assay: Antifungal activity against fluconazole susceptible Candida albicans 003gr in presence of fluconazole by CLSI protocol based broth microdilution method; type: functional
[6] = tested on: Candida albicans; assay: Inhibition of ABC efflux pumps in fluconazole susceptible Candida albicans 002B1 assessed as reduction in energy-dependent rhodamine 6G efflux in presence of 0.1 M glucose after 25 mins […] relative to control
[7] = tested on: Candida albicans; assay: Antifungal activity against fluconazole susceptible Candida albicans 004B1 in presence of fluconazole by CLSI protocol based broth microdilution method; type: functional
[8] = tested on: Candida albicans; assay: Inhibition of ABC efflux pumps in fluconazole susceptible Candida albicans 0079gr assessed as reduction in energy-dependent rhodamine 6G efflux in presence of 0.1 M glucose after 25 mins by fluorescence assay relative to control
In short: (§4)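 Cells grown in TSB at 37 °C for 8 h, washed, resuspended in glucose-free PBS at 1 × 10^8 cells. De-energized 45 min with 5 mM deoxyglucose plus 5 mM dinitrophenol. […] Washed, sampled 5–25 min, then 0.1 M glucose added. Absorbance 527 nm, R6G from standard curve.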

[9] = tested on: Candida albicans; assay: Inhibition of ABC efflux pumps in fluconazole resistant Candida albicans 167-1 assessed as reduction in energy-dependent rhodamine 6G efflux in presence of 0.1 M glucose after 25 mins […] relative to control
[10] = tested on: Candida albicans; assay: Antifungal activity against fluconazole resistant Candida albicans 167-1 by CLSI protocol based broth microdilution method; type: functional; in short: as §1
[11] = tested on: Candida albicans; assay: Inhibition of ABC efflux pumps in fluconazole susceptible Candida albicans 004gr assessed as reduction in energy-dependent rhodamine 6G efflux in presence of 0.1 M glucose after 25 mins by fluorescence assay relative to control; in short: as §4
[12] = tested on: Candida albicans; assay: Inhibition of ABC efflux pumps in fluconazole resistant Candida albicans 167-2 assessed as reduction in energy-dependent rhodamine 6G efflux in presence of 0.1 M glucose after 25 mins […] relative to control
[13] = tested on: Candida albicans; assay: Antifungal activity against fluconazole resistant Candida albicans 167-2 in presence of fluconazole by CLSI protocol based broth microdilution method; type: functional; in short: as §3
[14] = tested on: Candida albicans; assay: Antifungal activity against fluconazole susceptible Candida albicans 0072gr by CLSI protocol based broth microdilution method; type: functional; in short: as §2
[15] = tested on: Candida albicans; assay: Inhibition of ergosterol biosynthesis in fluconazole susceptible Candida albicans ATCC 90028 at 0.5 to 1 times MIC relative to control; type: functional
In short: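 ATCC90028 grown in 50 ml TSB with MIC and ½ MIC of compound; untreated and 8 μg mL–1 fluconazole controls. Sterols extracted by alcoholic KOH method and spectrophotometrically scanned; ergosterol % calculated from A281.5 and A230 (E values 290 and 518) with dilution factor, per pellet weight.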

[16] = tested on: Candida albicans; assay: Inhibition of ABC efflux pumps in fluconazole resistant Candida albicans A171 assessed as reduction in energy-dependent rhodamine 6G efflux in presence of 0.1 M glucose after 25 mins by fluorescence assay relative to control; in short: as §4
[17] = tested on: Candida albicans; assay: Antifungal activity against fluconazole susceptible Candida albicans 003gr by CLSI protocol based broth microdilution method; type: functional; in short: as §2
[18] = tested on: Candida albicans; assay: Antifungal activity against fluconazole susceptible Candida albicans 004gr by CLSI protocol based broth microdilution method; type: functional; in short: as §2
[19] = tested on: Candida albicans; assay: Antifungal activity against fluconazole resistant Candida albicans 167-2 by CLSI protocol based broth microdilution method; type: functional; in short: as §1
[20] = tested on: Candida albicans; assay: Antifungal activity against fluconazole susceptible Candida albicans 002B1 by CLSI protocol based broth microdilution method; type: functional; in short: as §2
[21] = tested on: Candida albicans; assay: Inhibition of ABC efflux pumps in fluconazole susceptible Candida albicans 003gr assessed as reduction in energy-dependent rhodamine 6G efflux in presence of 0.1 M glucose after 25 mins […] relative to control
[22] = tested on: Candida albicans; assay: Antifungal activity against fluconazole susceptible Candida albicans 0079gr in presence of fluconazole by CLSI protocol based broth microdilution method; type: functional
[23] = tested on: Candida albicans; assay: Antifungal activity against fluconazole susceptible Candida albicans 004gr in presence of fluconazole by CLSI protocol based broth microdilution method; type: functional
[24] = tested on: Candida albicans; assay: Inhibition of ergosterol biosynthesis in fluconazole resistant Candida albicans A171 at 0.5 to 1 times MIC relative to control; type: functional
In short: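 Total sterols quantified by alcoholic KOH extraction in cells grown in 50 ml TSB with compounds at MIC and ½ MIC; untreated and 8 μg mL–1 fluconazole controls. Spectral scan; ergosterol content from A281.5 and A230 absorbances, dilution factor and pellet weight, correcting for 24(28) DHE.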

[25] = tested on: Candida albicans; assay: Antifungal activity against fluconazole susceptible Candida albicans 002B1 in presence of fluconazole by CLSI protocol based broth microdilution method; type: functional
[26] = tested on: Candida albicans; assay: Antifungal activity against fluconazole susceptible Candida albicans 0072gr in presence of fluconazole by CLSI protocol based broth microdilution method; type: functional
[27] = tested on: Candida albicans; assay: Inhibition of ABC efflux pumps in fluconazole susceptible Candida albicans 004B1 assessed as reduction in energy-dependent rhodamine 6G efflux in presence of 0.1 M glucose after 25 mins by fluorescence assay relative to control; in short: as §4
[28] = tested on: Candida albicans; assay: Antifungal activity against Candida albicans ATCC 90028 in presence of fluconazole by CLSI protocol based broth microdilution method; type: functional
[29] = tested on: Candida albicans; assay: Antifungal activity against fluconazole susceptible Candida albicans 004B1 by CLSI protocol based broth microdilution method; type: functional; in short: as §2
[30] = tested on: Candida albicans; assay: Antifungal activity against fluconazole resistant Candida albicans A171 in presence of fluconazole by CLSI protocol based broth microdilution method; type: functional; in short: as §3
[31] = tested on: Candida albicans; assay: Antifungal activity against fluconazole susceptible Candida albicans 0079gr by CLSI protocol based broth microdilution method; type: functional; in short: as §2

Row | SMILES | MIC [1] [µg/mL] | MIC [2] [µg/mL] | fractional inhibitory concentration index (FICI) [3] | inhibition [4] [%] | fractional inhibitory concentration index (FICI) [5] | inhibition [6] [%] | fractional inhibitory concentration index (FICI) [7] | inhibition [8] [%] | inhibition [9] [%] | MIC [10] [µg/mL] | inhibition [11] [%] | inhibition [12] [%] | fractional inhibitory concentration index (FICI) [13] | MIC [14] [µg/mL] | inhibition (INH) [15] | inhibition [16] [%] | MIC [17] [µg/mL] | MIC [18] [µg/mL] | MIC [19] [µg/mL] | MIC [20] [µg/mL] | also measured
1 | c1ccc(-c2cc(-c3ccccc3)[nH]n2)cc1 | 62 to 125 (≈ 281 to 567 µM) | 16 to 62 (≈ 72.6 to 281 µM) | 0.625 - 1.5 | < 20 | 0.63 - 2.5 | < 20 | 0.63 - 2.5 | < 20 | < 20 | 62 to 125 (≈ 281 to 567 µM) | < 20 | < 20 | 0.625 - 1.5 | 16 to 62 (≈ 72.6 to 281 µM) | 66 - 99% | < 20 | 16 to 62 (≈ 72.6 to 281 µM) | 16 to 62 (≈ 72.6 to 281 µM) | 62 to 125 (≈ 281 to 567 µM) | 16 to 62 (≈ 72.6 to 281 µM) | inhibition [21]: < 20%; fractional inhibitory concentration index (FICI) [22]: 0.63 - 2.5; fractional inhibitory concentration index (FICI) [23]: 0.63 - 2.5; inhibition (INH) [24]: 49 - 94%; fractional inhibitory concentration index (FICI) [25]: 0.63 - 2.5; fractional inhibitory concentration index (FICI) [26]: 0.63 - 2.5; inhibition [27]: < 20%; fractional inhibitory concentration index (FICI) [28]: 0.63 - 2.5; MIC [29]: 16 to 62 µg/mL (≈ 72.6 to 281 µM); fractional inhibitory concentration index (FICI) [30]: 0.625 - 1.5; MIC [31]: 16 to 62 µg/mL (≈ 72.6 to 281 µM)
2 | NC(=S)N1N=C(c2ccccc2)CC1c1ccccc1 (configuration not stated) | 500 (≈ 1780 µM) | 125 to 500 (≈ 444 to 1780 µM) | 0.75 - 1.5 | < 20 | 1.97 - 4.28 | < 20 | 1.97 - 4.28 | < 20 | < 20 | 500 (≈ 1780 µM) | < 20 | < 20 | 0.75 - 1.5 | 125 to 500 (≈ 444 to 1780 µM) | 66 - 99% | < 20 | 125 to 500 (≈ 444 to 1780 µM) | 125 to 500 (≈ 444 to 1780 µM) | 500 (≈ 1780 µM) | 125 to 500 (≈ 444 to 1780 µM) | inhibition [21]: < 20%; fractional inhibitory concentration index (FICI) [22]: 1.97 - 4.28; fractional inhibitory concentration index (FICI) [23]: 1.97 - 4.28; inhibition (INH) [24]: 49 - 94%; fractional inhibitory concentration index (FICI) [25]: 1.97 - 4.28; fractional inhibitory concentration index (FICI) [26]: 1.97 - 4.28; inhibition [27]: < 20%; fractional inhibitory concentration index (FICI) [28]: 1.97 - 4.28; MIC [29]: 125 to 500 µg/mL (≈ 444 to 1780 µM); fractional inhibitory concentration index (FICI) [30]: 0.75 - 1.5; MIC [31]: 125 to 500 µg/mL (≈ 444 to 1780 µM)
